Experimental data: ChEMBL document CHEMBL4020774, “Anti-influenza activity of monoterpene-containing substituted coumarins” (Bioorg Med Chem Lett, 2017)
Active and inactive are the calls of the source. The rule behind the calls is not given here.

Key:
[1] = Cytotoxicity against MDCK cells after 48 hrs by MTT assay; type: cell-based, Canis lupus familiaris; conditions: dog
Outline: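 Uninfected MDCK cells were exposed to three-fold compound dilutions in MEM for 48 h at 36°C, 5% CO2, then washed with PBS. MTT ([…] in PBS) was added for 1 h, and formazan was dissolved in DMSO.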

[2] = Antiviral activity against Influenza A virus (A/California/07/09(H1N1)) pdm09 infected in MDCK cells pretreated for 1 hr followed by viral infection incubated for 24 hrs measured after 48 hrs by hemagglutination test; type: functional, cell-based, Influenza A virus (A/California/07/2009(H1N1))
Outline: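 MDCK cells preincubated with compound for 1 h at 36°C, each concentration in triplicate, then infected (moi 0.01) for 24 h at 36°C, 5% CO2. Supernatant virus titer was read by hemagglutination after 48 h culture in MDCK cells at 36°C.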

[3] = tested on: Influenza A virus; assay: Antiviral activity against Influenza A virus (A/Puerto Rico/8/34(H1N1)) infected in MDCK cells at 500 uM after 4 to 8 hrs post infection by MTT assay; type: functional, cell-based; conditions: A/Puerto Rico/8/1934(H1N1)
Outline: (§1)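 Time-of-addition assay in MDCK cells. Virus was adsorbed at m.o.i. 10 for 1 h at 4°C, unbound virions were washed off with MEM, and cells were incubated for 8 h at 36°C, 5% CO2 (start = 0 h). Compound at 500 µM final in MEM was present during set windows between −2 and 8 hpi, then washed out. Titer after 8 h was read as TCID50 by MTT assay.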

[4] = Selectivity index, ratio of CC50 for MDCK cells to IC50 for Influenza A virus (A/California/07/09(H1N1)) pdm09 infected in MDCK cells; type: toxicity, cell-based; conditions: dog; read-out: Ratio CC50/IC50
[5] = tested on: Influenza A virus; assay: Antiviral activity against Influenza A virus (A/Puerto Rico/8/34(H1N1)) infected in MDCK cells at 500 uM at 1 to 2 hrs post infection by MTT assay; type: functional, cell-based; conditions: A/Puerto Rico/8/1934(H1N1); outline: as §1

Row | Structure (SMILES) | CC50 at 48 h [1] [µM] | IC50 [2] [µM] | Activity [3] | selectivity ratio [4] | Activity [5]
1 | COc1cccc(COc2ccc3c4c(c(=O)oc3c2)CCCC4)c1 | > 982 | > 982 | – | – | –
2 | CC1(C)[C@H]2CC=C(COc3ccc4c5c(c(=O)oc4c3)CCC5)[C@@H]1C2 | 982 | 36 | inactive | 28 | Active
3 | COc1cccc(COc2ccc3ccc(=O)oc3c2)c1 | > 1170 | > 1170 | – | – | –
4 | CC(C)=CCC/C(C)=C/COc1ccc2c(C)cc(=O)oc2c1 | 28 | > 10 | – | < 3 | –
5 | CC(C)=CCC/C(C)=C/COc1ccc2c3c(c(=O)oc2c1)CCC3 | > 888 | > 888 | – | – | –
6 | CC1(C)[C@@H]2CC=C(COc3ccc4ccc(=O)oc4c3)[C@H]1C2 | 7 | > 10 | – | 1 | –
7 | CC1(C)[C@H]2CC=C(COc3ccc4c5c(c(=O)oc4c3)CCCC5)[C@@H]1C2 | 857 | 64 | – | 13 | –
8 | Cc1cc(=O)oc2cc(OCC3=CC[C@H]4C[C@@H]3C4(C)C)ccc12 | 30 | 4 | – | 9 | –
9 | CC(N)C12CC3CC(CC(C3)C1)C2 (stereo unspecified) [RIMANTADINE] | 363 | 41 | – | 9 | –
10 | COc1cccc(COc2ccc3c(C)cc(=O)oc3c2)c1 | > 1120 | 1010 | – | > 1 | –
11 | CC1(C)[C@H]2CC=C(CCOc3ccc4c5c(c(=O)oc4c3)CCC5)[C@@H]1C2 | > 857 | 21 | – | 41 | –
12 | CC1(C)[C@H]2CC=C(CCOc3ccc4c5c(c(=O)oc4c3)CCCC5)[C@@H]1C2 | 18 | 3 | – | 6 | –
13 | CC(C)=CCC/C(C)=C/COc1ccc2c3c(c(=O)oc2c1)CCCC3 | 100 | > 85 | – | 1 | –
14 | CC1(C)[C@@H]2CC=C(COc3ccc4c5c(c(=O)oc4c3)CCC5)[C@H]1C2 | 133 | 33 | – | 4 | –
15 | Cc1cc(=O)oc2cc(OCC3=CC[C@@H]4C[C@H]3C4(C)C)ccc12 | 130 | 10 | – | 13 | –
16 | CC(C)=CCC/C(C)=C/COc1ccc2ccc(=O)oc2c1 | 7 | 7 | – | 1 | –
17 | CC1(C)[C@@H]2CC=C(COc3ccc4c5c(c(=O)oc4c3)CCCC5)[C@H]1C2 | 415 | 149 | – | 3 | –
18 | CC1(C)[C@H]2CC=C(COc3ccc4ccc(=O)oc4c3)[C@@H]1C2 | 310 | > 101 | – | < 3 | –
19 | CC1(C)[C@H]2CC=C(CCOc3ccc4ccc(=O)oc4c3)[C@@H]1C2 | 10 | 0.5 | – | 20 | –
